Assay results as given in publication PMC3457684 (Science translational medicine, 2012).
Values joined by “and” are separate entries in the source; they are usually repeats but may differ in a detail not shown here. Equal entries are not always repeated. Where two headings read alike, the source gives them in different places.

Legend:
[1] = Plasma protein binding by equilibrium dialysis; type: in vitro ADME; settings: mouse
[2] = Fexinidazole exposure in mice after acute oral dosing; type: in vivo, BALB/c mice; settings: single oral dose of fexinidazole 200 mg kg^−1, mouse blood
[3] = system: L. donovani (strain LdBOB) promastigotes; assay: In vitro drug sensitivity assay, promastigotes; type: cell-based, Leishmania donovani; settings: for EC50: Leishmania donovani, 72 h, read-out: L. donovani EC50, Promastigote
Outline: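 Clonal LdBOB promastigotes were grown at 26 °C in stage-specific medium. Triplicate cultures were seeded at 1 × 10⁵ parasites ml⁻¹ with test compound for 72 h, then given 50 μM resazurin, and fluorescence (ex 528, em 590 nm) was read after 4 h. For isobolograms, mid-log promastigotes received the two metabolites in fixed combinations relative to their respective EC50s. The EC50 of each combination was determined at 72 h (triplicate, mean ± SD) and plotted.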

[4] = system: L. donovani (strain LdBOB) axenic amastigotes; assay: In vitro drug sensitivity assay, axenic amastigotes; type: cell-based; settings: Leishmania donovani
Outline: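 Clonal LdBOB axenic amastigotes were grown at 37 °C in 5% CO₂ in stage-specific medium and cycled between stages after at most 7 passages. Triplicate cultures were seeded at 1 × 10⁵ parasites ml⁻¹ with test compound for 72 h. Resazurin (50 μM) was added, and fluorescence (ex 528, em 590 nm) was read 4 h later. At least three experiments were run; results are weighted mean plus weighted standard deviation.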

[5] = system: L. donovani (strain LdBOB) axenic amastigotes; assay: Cytocidal effect on axenic amastigotes; type: cell-based, Leishmania donovani; settings: drug at 10 times its EC50 (sulfone 36 μM), wash-out and sub-culture without drug
Outline: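 Early-log LdBOB axenic amastigotes (~1 × 10⁶ ml⁻¹), grown at 37 °C in 5% CO₂, were exposed to test compound at 36 μM. At intervals, cell density was counted, and samples were removed, washed and resuspended in fresh drug-free medium. Viability of washed parasites was followed for up to 72 h after drug removal to find the point of irreversible toxicity.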

[6] = system: L. donovani; settings: similar in vivo studies; cited from earlier work
[7] = system: L. donovani (strain LdBOB) axenic amastigotes overexpressing L. major nitroreductase; assay: Drug susceptibility of axenic amastigotes overexpressing L. major nitroreductase; type: cell-based, Leishmania donovani; settings: for shift in sensitivity, nitroreductase overexpressing vs wildtype: axenic amastigotes; for EC50: read-out: EC50, axenic amastigotes overexpressing nitroreductase
[8] = system: L. donovani strain LV9; assay: In vivo drug sensitivity, mouse model of visceral leishmaniasis; design: species or system BALB/c mice; settings: oral, once daily for 5 days
[9] = system: intracellular L. donovani (LV9) amastigotes in peritoneal mouse macrophages; assay: In macrophage drug sensitivity assay; type: cell-based, Leishmania donovani; settings: strain LV9, peritoneal mouse macrophages, 72h
[10] = 72 h, read-out: L. donovani EC50, Axenic amastigote
[11] = read-out: EC50, wildtype axenic amastigotes

Row | SMILES | fraction unbound [1] | time blood concentration stays above EC99 [2] | EC50 [3] | interaction in combination (isobologram) ([3]; fexinidazole sulfoxide plus sulfone, LdBOB promastigotes, 72h) | EC50 [4, 10] | exposure time after which no viable parasites could be recovered [5] | ED50 [6] | ED90 [6] | shift in sensitivity, nitroreductase overexpressing vs wildtype [7] | EC50 [7] | EC50 [4, 11] | tolerability in mice ([8]; up to 200 mg kg^−1) | ED50 ([8]; liver parasite burden day 14) | L. donovani EC50, Amastigote (in macrophages) [9]
1 | Cn1c([N+](=O)[O-])cnc1COc1ccc([S+](C)[O-])cc1 (stereo not drawn) [Fexinidazole sulfoxide, fexinidazole sulfoxide] | 0.86 | 8 h | 3.1 ± 0.1 µM | additive | 4.5 ± 0.3 µM | 30 h |  |  |  |  |  |  |  | 
2 | O.O.O.O.O.O.O.O.O.O=C([O-])[C@@H]1[O][Sb](=[O])([O][Sb]2(=[O])[O][C@H]([C@H](O)CO)[C@H](O)[C@H](C(=O)[O-])[O]2)[O][C@H]([C@H](O)CO)[C@@H]1O.[Na+].[Na+].[Na+] (stereo partly drawn) [Pentostam] |  |  |  |  |  |  | 20 mg/kg | 57 mg/kg |  |  |  |  |  | 
3 | CCCCCCCCCCCCCCCCOP(=O)([O-])OCC[N+](C)(C)C [Miltefosine, miltefosine] | 0.002 |  | 6.1 ± 0.3 µM |  | 4.4 ± 0.2 µM |  | 4 mg/kg | 27 mg/kg | no concomitant shift | 4.9 ± 0.2 µM |  |  |  | 
4 | Cn1c([N+](=O)[O-])cnc1COc1ccc(S(C)(=O)=O)cc1 [Fexinidazole sulfone, fexinidazole sulfone] | 0.73 | more than 24 h | 4.8 ± 0.1 µM |  | 1.6 ± 0.1 µM | 30 h |  |  | 19 fold | 0.23 ± 0.1 µM | 4.4 ± 0.1 µM |  |  | 
5 | CC1CS(=O)(=O)CCN1/N=C/c1ccc([N+](=O)[O-])o1 (stereo not drawn) [nifurtimox] |  |  |  |  |  |  |  |  | 27 fold | 0.2 ± 0.1 µM | 5.6 ± 0.2 µM |  |  | 
6 | CSc1ccc(OCc2ncc([N+](=O)[O-])n2C)cc1 [Fexinidazole, fexinidazole] | 0.15 |  | 5.6 ± 0.2 µM |  | 2.8 ± 0.1 µM |  |  |  | 19 fold |  |  | well tolerated | ~12 mg/kg and 11.9 ± 2.3 mg/kg | inactive
